FXIa inh – blocks human coagulation factor XIa activity | actives 0.3% (n = 33,000) | AID 687 | purified human FXIa, fluorogenic AMC substrate cleavage | inhibition, % at 10 µM | P03951;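 active = inhibition above 40% in the primary screen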;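 note: 0% = enzyme without compound and 100% = blank wells lacking enzyme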
Yeast tox – Compounds toxic to wild-type S. cerevisiae growth. A595 turbidity, 16 h. growth inhibition, % at 25 µM (by protocol). actives 0.3% (n = 30,000);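 active = mutant and wild-type yeast strains alike exhibit over 30% growth inhibition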;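 note: 0% = untreated cell controls and 100% = YPD media blanks without cells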
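System – wild-type and eIF2Bepsilon-R284H mutant S. cerevisiae, screened separately · Measured by – absorbance at 595 nm (turbidity) · Timing – 16 h compound exposure during growth at 30 °C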
FXIIa single – inhibitors of human coagulation factor XIIa | purified human FXIIa, AMC substrate fluorescence, 2 h | inhibition, % at 10 µM | actives 0.2% (n = 33,000); in the data active = inhibition above about 30%;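 note: 0% = enzyme with vehicle only and 100% = no enzyme blank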
Target sequence (P00748 20-372 limits assumed): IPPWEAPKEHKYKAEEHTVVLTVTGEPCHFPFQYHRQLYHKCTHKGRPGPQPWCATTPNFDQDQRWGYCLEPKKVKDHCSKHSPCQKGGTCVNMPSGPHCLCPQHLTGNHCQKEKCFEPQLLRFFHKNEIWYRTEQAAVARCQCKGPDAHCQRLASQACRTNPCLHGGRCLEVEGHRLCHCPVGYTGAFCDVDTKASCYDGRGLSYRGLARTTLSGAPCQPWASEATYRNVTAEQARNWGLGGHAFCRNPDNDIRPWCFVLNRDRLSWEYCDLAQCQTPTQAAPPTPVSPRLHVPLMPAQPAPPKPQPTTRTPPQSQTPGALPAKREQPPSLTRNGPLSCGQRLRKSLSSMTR
Target sequence (P00748 373-615 limits assumed): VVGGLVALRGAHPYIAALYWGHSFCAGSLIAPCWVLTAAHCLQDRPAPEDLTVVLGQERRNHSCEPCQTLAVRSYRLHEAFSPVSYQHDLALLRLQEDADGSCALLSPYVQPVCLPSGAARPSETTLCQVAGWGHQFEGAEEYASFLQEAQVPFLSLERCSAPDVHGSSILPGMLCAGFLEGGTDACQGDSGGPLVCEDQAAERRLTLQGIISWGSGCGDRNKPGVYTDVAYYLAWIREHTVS
* = called active by the depositor; x = no result shown. Only some compounds are listed: those with a hit (about 0.42% of all), similar ones and a draw of the others.

SMILES | FXIa inh | Yeast tox | FXIIa single
CCC(=C(c1ccc(OC)cc1)c1ccc(OC)cc1)c1cn(CC(O)CN2CCN(C)CC2)c2ccccc12 (centres undefined) | -2.4 | 101.6* | 5.0
O=C(NCc1ccc2c(c1)OCO2)C1CCCN(S(=O)(=O)c2cccc3nonc23)C1 (centres undefined) | 8.4 | x | 3.4
COc1cc(C(=O)OCC(=O)Nc2c(F)c(F)c(F)c(F)c2F)cc(OC)c1OC | x | -4.7 | x
CC1CCc2c(C(=O)Oc3cccc(-n4cnnn4)c3)csc2C1 (centres undefined) | 0.2 | -7.3 | 8.8
Cc1ccc(CSCC(=O)N2CCOCC2)cc1 | x | 6.2 | x
Cc1ccc(C(=O)ONc2ccc(N=NC(=O)c3ccccc3O)cc2)cc1 | 42.6* | x | 15.3
COc1cccc(-n2nc(-c3ccnn3-c3ccc(C)cc3)c(=O)n(C)c2=O)c1 | -6.4 | x | -0.6
Cn1nnnc1SCC(=O)N(C1CCCCC1)C1CCCCC1 | 105.5* | -2.8 | -14.3
CC1CCN(C(c2cccs2)c2nnnn2Cc2ccccc2)CC1 (centres undefined) | 14.4 | -3.5 | -15.5
CCC(=O)c1ccc(OCC(O)CN2CCN(C(c3ccccc3)c3ccccc3)CC2)cc1 (centres undefined) | -11.4 | x | -11.6
Cc1cc(Cl)ccc1N=c1ssnc1Cl | -1.4 | 78.9* | -0.4
O=S(=O)(NC1CC2CCC1C2)c1ccc(Br)s1 (centres undefined) | -3.5 | x | 11.1
Cn1c(NCc2ccco2)nc2c1c(=O)n(Cc1ccc(Cl)c(Cl)c1)c(=O)n2C | x | 6.2 | x
COc1cc(Cl)c(C)cc1NC(=O)CSc1nnc(-c2ccccn2)n1Cc1ccco1 | x | -46.0 | x
CC1(C)CC(=O)C(C(=O)/C=C/NCCc2ccccc2)C(=O)C1 | -7.3 | 6.9 | 5.3
CCc1ccc(NC(=O)Cn2nc(C(F)(F)F)c3c2CCC3)cc1 | 44.2* | x | 1.8
COc1cccc(-c2nc3ccccc3c(=O)o2)c1 | -2.0 | 7.5 | 30.1*
COc1ccc(S(=O)(=O)N2CCC(C(=O)NC3CC3)CC2)cc1Cl | -1.3 | 5.8 | -0.8
COc1ccc(OCC(=O)Nc2cc(-c3nn(C)c(=O)c4ccccc34)ccc2OC)cc1 | 42.0* | x | 10.9
Cc1ccc2c(c1)-c1c(ssc1=S)C(C)(C)N2C(=O)c1ccco1 | 7.1 | x | 8.2
COc1ccc(Cl)cc1NC(=O)C(=O)NC1CCCCCC1 | x | 12.5 | x
O=C(CCn1c(=O)c2sccc2n(CC(=O)OCc2ccccc2)c1=O)NCc1ccccc1 | -5.2 | 1.0 | 9.6
O=C(NC1CCCCC1)Sc1ccc(Cl)cc1 | x | 40.9* | x
COc1cc(OC)cc(-c2nc3ccccc3c(=O)o2)c1 | -4.2 | -34.2 | 15.4
O=c1c2ccccc2nc(CSc2ncnc3nc[nH]c23)n1-c1cccc(C(F)(F)F)c1 | -4.1 | 17.2 | 10.2
SMILES | FXIa inh | Yeast tox | FXIIa single
O=c1nc(-c2ccccc2)c2cc(Cl)ccc2[nH]1 | 103.4* | -3.1 | -16.2
Cc1cccc(C(=O)O/N=C(\N)Cc2ccc([N+](=O)[O-])cc2)c1 | -0.8 | x | -8.0
O=C(c1cn(-c2ccccc2)nc1-c1ccncc1)n1nnc2ccccc21 | 96.3* | -21.9 | 88.8*
Cn1c(SCC(=O)c2ccccc2)nnc1-c1cccc(N)c1 | -12.8 | 6.1 | 6.2
C=CCc1c(C)c(C#N)c2nc3ccccc3n2c1NCCN(C)C | x | 95.5* | x
O=C(COc1nsnc1N1CCOCC1)N1CCOCC1 | x | 14.6 | x
CCOc1cc(S(=O)(=O)NCc2ccccc2)c(OCC)cc1-n1cnnn1 | -1.8 | 2.5 | 5.2
CCCNC(=O)CC1C(=O)N(Cc2ccccc2)C(C)c2nc3ccccc3n21 (centres undefined) | 34.4 | x | -13.3
Cn1c(Cn2nnc(-c3ccccc3)n2)nnc1SCc1ccccc1Cl | -2.7 | 5.2 | 3.5
O=C(NCc1ccccn1)c1cn(CCc2ccccc2)nn1 | 3.1 | -9.1 | 31.0*
CCOC(=O)c1[nH]c2ccc(Cl)cc2c1-c1ccccc1 | 30.3 | -56.1 | -15.3
COc1ccc(-c2nn(C)c(=O)c3ccccc23)cc1NC(=O)Cn1nc(-c2ccccc2)c2ccccc2c1=O | -5.1 | 2.5 | 0.7
COC(=O)c1c(S(=O)(=O)NCc2ccccc2)sc(C(=O)O)c1C | 0.8 | x | 7.6
O=C(CCCc1ccccc1)N1CCc2ccccc21 | 0.4 | x | -0.7
CN1CCN(CCC(=O)N2c3ccccc3Sc3ccc(Cl)cc32)CC1 | -2.3 | -1.5 | 4.8
c1ccc(CCn2c(C3CC3)nc3ccccc32)cc1 | -3.2 | x | 1.6
O=C(NCCc1csc(-c2ccc(C(F)(F)F)cc2)n1)c1cccs1 | 3.4 | x | 1.0
COc1cccc(CN(Cc2cccnc2)S(=O)(=O)c2ccc(-n3cnnn3)c(C)c2)c1OC | -1.0 | x | -15.1
Cc1ccc(S(=O)(=O)N=S(CC2CC2(Cl)Cl)CC2CC2(Cl)Cl)cc1 (centres undefined) | -4.3 | 16.1 | 4.8
N=c1c2c(n(Cc3cccc(Cl)c3)c3c1CCC3)CCCC2 | -9.2 | x | 6.3
CC(C)Cc1cc(C(=O)Nc2cc(C(F)(F)F)ccc2Cl)no1 | -18.0 | 7.8 | 0.7
CN1CCN(C2=Cc3ccccc3Sc3cc(F)c(Cl)cc32)CC1 | x | 99.2* | x
CCc1ccc(NC(=O)N(CCCN2CCOCC2)C(C)c2cc3cccc(OC)c3o2)cc1 (centres undefined) | x | -3.5 | x
O=C1[O][Bi][O]c2ccccc21 | -16.0 | x | -12.6
COCCN1CCN(c2cc(-c3ccccc3)nc3cc(-c4cccc(F)c4)nn23)CC1 | -6.3 | 73.8* | -4.5
SMILES | FXIa inh | Yeast tox | FXIIa single
CC(C)NC(=O)c1cc(-c2cccs2)on1 | 0.8 | 17.8 | -3.4
COC(=O)c1ccc(C(=O)OC)c(NC(=O)c2ocnc2C)c1 | x | 7.4 | x
Cc1cccnc1Nc1nc(-c2ccc(O)cc2)cs1 | 11.2 | 36.1* | 7.5
C/C(=N\NC(=S)NC(C)C)c1ccc(-n2ccnc2)cc1 | -11.5 | 23.8 | 17.1
CCOC(=O)C1=C(N)N2C(=O)C(C)SC2=C(C(=O)OC)C1c1ccccc1OC (centres undefined) | 5.5 | 68.7* | -14.6
CC1=CC(=O)C(C(C)C)=C/C1=N/OC(=O)c1cccc([N+](=O)[O-])c1 | 6.9 | x | -2.3
N/C(Cc1ccc([N+](=O)[O-])cc1)=N\OC(=O)c1ccc2ccccc2c1 | -1.5 | 63.9* | 3.1
Cc1c(CN(C)C(=O)c2sc3cc(Cl)ccc3c2Cl)cnn1C | -5.3 | x | 5.0
COc1ccc(OCCSc2ncn[nH]2)cc1 | 42.7* | 12.9 | -15.3
CCc1ccc(C(=O)/C=C/c2ccc([N+](=O)[O-])o2)cc1 | 12.5 | 65.8* | 6.6
COc1ccc(S(=O)(=O)N2CCC(C(=O)N3CCc4ccccc4C3)CC2)cc1Cl | 61.4* | 13.8 | 7.0
Cc1ccc(NC(=O)CCn2cccc2)cc1 | 44.4* | x | 3.5
COc1ccc(NC(=O)CCn2cccc2)cc1 | x | 39.2 | x
Nc1ccc2c(c1)C(=O)C(=O)c1ccccc1-2 | 0.2 | 38.3* | 5.7
O=C(CN(C1CCCCC1)S(=O)(=O)c1ccc(Cl)cc1)NCCCO | -1.7 | -10.7 | -12.4
O=S(=O)(Nc1cccc2nsnc12)c1ccccc1 | 48.0* | 9.6 | 8.3
CCCCOC1(c2ccccc2)NC(=S)NN=C1c1ccccc1 (centres undefined) | -5.8 | x | 8.9
O=C(O)c1cn(-c2ccccc2)nc1-c1ccncc1 | x | 16.2 | x
CCc1nc2scc(-c3cccs3)c2c(=O)o1 | 0.5 | 2.7 | 3.3
